Assay results taken from ChEMBL document CHEMBL1122203, “Potential tumor- or organ-imaging agents. 23. Sterol esters of iopanoic acid” (J Med Chem, 1982).

Columns and labels:
[1] = system: Rattus norvegicus; experiment: Evaluated for distribution at 24 hours after intravenous administration in blood of female Sprague Dawley rats; format: ADME, organism-based; settings: in vivo
Method in brief: (§1)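 Radioiodinated compound solubilized in Tween (2–3% clear solution) and given intravenously to adult female Sprague-Dawley rats, 200–250 g; 5–30 µCi per animal, 4–5 rats per group. Killed by exsanguination under ether anesthesia; organs blotted, adrenal cortex dissected from medulla, weighed samples gamma-counted (84% efficiency). Expressed as percent administered dose per gram tissue ± SEM.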

[2] = Percent parent compound extracted at 24 hours from plasma using CHCl3/CH3OH.; format: ADME, cell-free; settings: read-out: Extracted
Method in brief: (§2)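 Lipid extracts from plasma, adrenal cortex and liver taken at 0.5 or 24 h after iv dosing were run on TLC beside unlabeled ester reference (iodine vapor). Eluents were petroleum ether/diethyl ether 7:2 for the cholesteryl ester and benzene/ethyl acetate 9:1 for the others, developed 14.5 cm. Plates were cut into 1-cm strips and counted; parent given as percent of extractable radioactivity.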

[3] = system: Rattus norvegicus; experiment: Evaluated for distribution at 0.5 hr after intravenous administration in adrenal cortex of female Sprague Dawley rats; format: ADME, organism-based; settings: in vivo; method in brief: as §1
[4] = system: Rattus norvegicus; experiment: Evaluated for distribution at 24 hours after intravenous administration in liver of female Sprague Dawley rats; format: ADME, organism-based; settings: in vivo; method in brief: as §1
[5] = system: Rattus norvegicus; experiment: Evaluated for distribution at 24 hours after intravenous administration in thyroid of female Sprague Dawley rats; format: ADME, organism-based, Thyroid gland; settings: in vivo; method in brief: as §1
[6] = Percent parent compound extracted at 24 hours from liver using CHCl3/CH3OH.; format: ADME, tissue-based; method in brief: as §2
[7] = Percent parent compound extracted at 0.5 hr from liver using CHCl3/CH3OH.; format: ADME, tissue-based; method in brief: as §2
[8] = system: Rattus norvegicus; experiment: Evaluated for distribution at 0.5 hr after intravenous administration in liver of female Sprague Dawley rats; format: ADME, organism-based; settings: in vivo; method in brief: as §1
[9] = Percent parent compound extracted at 0.5 hr from plasma using CHCl3/CH3OH.; format: ADME, cell-free; settings: read-out: Extracted; method in brief: as §2
[10] = Percent lipid extracted at 24 hr from liver using CHCl3/CH3OH.; format: ADME, tissue-based
Method in brief: (§3)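 Same iv dosing of radioiodinated ester in Tween to female Sprague-Dawley rats. At 0.5 or 24 h, plasma, adrenal cortex and liver were extracted with CHCl3/CH3OH. Radioactivity in the lipid extract was counted and reported as percent of tissue radioactivity extractable, ± SE.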

[11] = Percent parent compound extracted at 0.5 hr from adrenal cortex using CHCl3/CH3OH.; format: ADME, tissue-based; method in brief: as §2
[12] = system: Rattus norvegicus; experiment: Evaluated for distribution at 24 hours after intravenous administration in ovary of female Sprague Dawley rats; format: ADME, organism-based, Female gonad; settings: in vivo; method in brief: as §1
[13] = system: Rattus norvegicus; experiment: Evaluated for distribution at 0.5 hr after intravenous administration in ovary of female Sprague Dawley rats; format: ADME, organism-based, Female gonad; settings: in vivo; method in brief: as §1
[14] = Percent lipid extracted at 0.5 hr from adrenal […] using CHCl3/CH3OH.; format: ADME, tissue-based; method in brief: as §3
[15] = system: Rattus norvegicus; experiment: Evaluated for distribution at 24 hours after intravenous administration in adrenal cortex of female Sprague Dawley rats; format: ADME, organism-based; settings: in vivo; method in brief: as §1
[16] = Percent lipid extracted at 24 hours from plasma using CHCl3/CH3OH.; format: ADME, cell-free; method in brief: as §3
[17] = Percent parent compound extracted at 24 hours from adrenal cortex using CHCl3/CH3OH.; format: ADME, tissue-based; method in brief: as §2
[18] = Percent lipid extracted at 0.5 hr from […] using CHCl3/CH3OH.; format: ADME, cell-free; method in brief: as §3
[19] = Percent lipid extracted at 0.5 hr from liver using CHCl3/CH3OH.; format: ADME, tissue-based; method in brief: as §3
[20] = Percent lipid extracted at 24 hours from adrenal cortex using CHCl3/CH3OH.; format: ADME, tissue-based; method in brief: as §3
[21] = system: Rattus norvegicus; experiment: Evaluated for distribution at 0.5 hr after intravenous administration in blood of female Sprague Dawley rats; format: ADME, organism-based; settings: in vivo; method in brief: as §1
[22] = system: Rattus norvegicus; experiment: Evaluated for distribution at 0.5 hr after intravenous administration in thyroid of female Sprague Dawley rats; format: ADME, organism-based, Thyroid gland; settings: in vivo; method in brief: as §1

Row | Compound | Distribution [1] [%] | remaining at 24 h [2] [%] | Distribution [3] [%] | Distribution [4] [%] | Distribution [5] [%] | Extracted [6] [%] | Extracted [7] [%] | Distribution [8] [%] | remaining at 0.5 h [9] [%] | Extracted [10] [%] | Extracted [11] [%] | Distribution [12] [%] | Distribution [13] [%] | Extracted [14] [%] | Distribution [15] [%] | Extracted [16] [%] | Extracted [17] [%] | Extracted [18] [%] | Extracted [19] [%] | Extracted [20] [%] | also measured
1 | CCC(Cc1c(I)cc(I)c(N)c1I)C(=O)OC1CCC2(C)C(=CCC3C4CCC(=O)C4(C)CCC32)C1 (stereo unspecified) | 0.085 | 38 | 15.38 | 0.108 | 143.74 | 42.5 | 61.8 | 3.612 | 64.2 | 61.8 | 83.4 | 1.205 | 1.886 | 85.5 | 3.958 | 64.2 | 16.8 | 63.1 | 81.5 | 83.4 | Distribution [21]: 1.275%; Distribution [22]: 1.392%
2 | CCC(Cc1c(I)cc(I)c(N)c1I)C(=O)OC1CCC2(C)C(=CCC3C2CCC2(C)C(C(C)=O)CCC32)C1 (stereo unspecified) | 0.039 | 44.6 | 23.083 | 0.386 | 156.7 | 69.1 | 89.2 | 5.214 | 91.9 | 76.1 | 92.1 | 1.085 | 2.126 | 89.5 | 4.256 | 60 | 68.2 | 86.7 | 87.6 | 87.3 | Distribution [21]: 1.727%; Distribution [22]: 0.945%
3 | CCC(Cc1c(I)cc(I)c(N)c1I)C(=O)OC1CCC2(C)C(=CCC3C2CCC2(C)C(C(C)CCCC(C)C)CCC32)C1 (stereo unspecified) | 0.696 | 96.1 | 4.9 | 6.59 | 3.571 | 97.8 | 97.8 | 4.035 | 96 | 91.2 | 96.9 | 24.542 | 5.161 | 83.1 | 11.029 | 85.8 | 96.9 | 83.4 | 87.2 | 92.1 | Distribution [21]: 5.191%; Distribution [22]: 0.868%
